ChEMBL document CHEMBL4033790, “Design and Synthesis of Novel Deuterated Ligands Functionally Selective for the γ-Aminobutyric Acid Type A Receptor (GABAAR) α6 Subtype with Improved Metabolic Stability and Enhanced Bioavailability” (J Med Chem, 2018)
Converted amounts (≈) assume the structure as drawn. The source made the active and inactive calls. The calls are words filed in the database; no cut-off is given here.

Assays:
Liver [1] = experiment: Half life in human liver microsomes at 10 uM by LC-MS/MS analysis; format: ADME, microsome
Procedure, shortened: (§1)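 Compound at 10 μM final was preincubated 5 min at 37 °C with NADPH regenerating system in phosphate buffer, pH 7.4. Human or mouse liver microsomes (0.5 mg/mL protein) were added to start the reaction. Samples were taken at 0 (no microsomes) and 10–60 min and measured by LC-MS/MS against an internal standard. Half-life = 0.693/k, with k the slope of ln peak-area ratio versus time. Three experiments, each in duplicate.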

[2] = Metabolic stability in human liver microsomes assessed as parent compound remaining at 10 uM after 60 mins by LC-MS analysis; format: ADME, microsome; settings: read-out: Stability
Procedure, shortened: (§2)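 The 60 min samples of the microsomal incubation (10 μM compound, human or mouse liver microsomes at 0.5 mg/mL, NADPH regenerating system, 37 °C) were analysed by LC-MS. Detection used SIM mode with dual ESI/APCI ionization, calibrated to the retention times and masses of the parent and its O-demethylated metabolites. Peak intensities were measured.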

Liver [3] = experiment: Half life in mouse liver microsomes at 10 uM by LC-MS/MS analysis; format: ADME, microsome; procedure, shortened: as §1
[4] = Metabolic stability in mouse liver microsomes assessed as parent compound remaining at 10 uM after 60 mins by LC-MS analysis; format: ADME, microsome; settings: read-out: Stability; procedure, shortened: as §2
[5] = Aqueous solubility of the compound in DI water at pH 7 after 2 hrs by LC-MS analysis; format: physicochemical; settings: buffer, pH 7, 2 h
Procedure, shortened: (§3)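 10 mg compound dissolved in 2 mL DMAC; 10 μL of this added to 2 mL DI water (pH 7, sonicated) or 2 mL 0.01 M aq HCl (pH 2), held 2 h at 37 °C. Filtered through 0.45 micron filter, then quantified by LC-MS in SIM mode against calibration curves of standards in DMAC (n = 5); n=3.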

[6] = Solubility of the compound in 0.01M HCl at pH 2 after 2 hrs by LC-MS analysis; format: physicochemical; settings: buffer, pH 2, 2 h; procedure, shortened: as §3
Rattus norvegicus = species: Rattus norvegicus; experiment: Displacement of [3H]-flunitrazepam from rat brain GABA-A receptor benzodiazepine site […] at 10 uM after 60 to 90 mins by scintillation counting; settings: tested as the 2H-labelled form
[7] = molecular target: Delta-type opioid receptor (Homo sapiens) (UniProt P41143); experiment: Displacement of [3H]-DADLE from human recombinant DOR expressed in HEK293 cells at 10 uM after 60 to 90 mins by scintillation counting; format: cell-based; settings: tested as the 2H-labelled form
Procedure, shortened: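 Primary single-concentration radioligand displacement screen run by the NIMH Psychoactive Drug Screening Program across a 46-target panel that includes hERG. The read-out is percent inhibition of specific radioligand binding. Any compound displacing more than 50% of radioligand went on to secondary binding assays to determine Ki.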

Mus musculus = experiment: Neurotoxicity in Swiss Webster mouse assessed as induction of motor impairment at 40 mg/kg administered via oral gavage measured after 10 to 60 mins by rotarod method; format: toxicity, organism-based; settings: in vivo
Procedure, shortened: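 Female mice were given a single oral gavage dose of 40 mg/kg, either in 50% PBS/40% propylene glycol/10% DMSO or, for poorly soluble compounds, in 2% polyethylene glycol plus 2.5% hydroxymethyl cellulose. Rotarod performance was tested 10, 30 and 60 min after dosing, with diazepam 5 mg/kg as positive control.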

HEK-293T = experiment: Cytotoxicity against HEK293T cells assessed as reduction in cell viability up to 400 uM after 48 hrs by CellTiter-Glo assay; format: cell-based; settings: human
Procedure, shortened: (§4)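 HEK293T and HepG2 cells grown in high-glucose DMEM with non-essential amino acids, 10 mM HEPES, penicillin/streptomycin and 10% heat-inactivated FBS. Cells were harvested with trypsin and plated; compound was pin-transferred 3 h later. Incubation was 48 h, then CellTiter-Glo luminescence was read. Controls were DMSO (negative) and a cytotoxic aminoketone (positive). Quadruplicates, three independent runs, normalized to controls, nonlinear regression.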

HepG2 = experiment: Cytotoxicity against human HepG2 cells assessed as reduction in cell viability up to 400 uM after 48 hrs by CellTiter-Glo assay; format: cell-based; settings: hepg2, 48 h; procedure, shortened: as §4
[8] = Cmax in Wistar rat plasma at 10 mg/kg, ip administered as single dose measured at 5 to 720 mins post dose by HPLC-MS/MS analysis; format: ADME, organism-based; set-up: dose 10 mg/kg, route intraperitoneal
Procedure, shortened: (§5)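 Male Wistar rats (250-350 g) given a single 10 mg/kg i.p. dose of a 5 mg/ml suspension in 85% distilled water, 14% propylene glycol, 1% Tween 80. Three rats per time point (5, 20, 60, 180, 720 min). Blood and brain were collected after sacrifice. Drug was recovered by solid phase extraction and quantified by HPLC-MS/MS.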

[9] = Tmax in Wistar rat plasma at 10 mg/kg, ip administered as single dose by HPLC-MS/MS analysis; format: ADME, organism-based
Procedure, shortened: (§6)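 Male Wistar rats (250–350 g) received a single i.p. dose of 10 mg/kg as a 5 mg/ml suspension in 85% water, 14% propylene glycol and 1% Tween 80. Three rats per time point were sacrificed at 5, 20, 60, 180 and 720 min for plasma and brain. Samples were cleaned up by solid-phase extraction and quantified by HPLC-MS/MS.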

[10] = AUC (0 to 12 hrs) in Wistar rat plasma at 10 mg/kg, ip administered as single dose by HPLC-MS/MS analysis; format: ADME, organism-based; set-up: time < 12 hr, dose 10 mg/kg, route intraperitoneal
[11] = Terminal elimination half-life in Wistar rat plasma at 10 mg/kg, ip administered as single dose by HPLC-MS/MS analysis; format: ADME, organism-based; settings: read-out: beta t1/2 (converted); procedure, shortened: as §6
[12] = Cmax in Wistar rat brain at 10 mg/kg, ip administered as single dose measured at 5 to 720 mins post dose by HPLC-MS/MS analysis; format: ADME, organism-based; set-up: dose 10 mg/kg, route intraperitoneal; procedure, shortened: as §5
[13] = Tmax in Wistar rat brain at 10 mg/kg, ip administered as single dose by HPLC-MS/MS analysis; format: ADME, organism-based; procedure, shortened: as §6
Brain [14] = experiment: AUC (0 to 12 hrs) in Wistar rat brain at 10 mg/kg, ip administered as single dose by HPLC-MS/MS analysis; format: ADME, organism-based; set-up: dose 10 mg/kg, time < 12 hr, route intraperitoneal; settings: in vivo
[15] = Terminal elimination half-life in Wistar rat brain at 10 mg/kg, ip administered as single dose by HPLC-MS/MS analysis; format: ADME, organism-based; settings: read-out: beta t1/2 (converted); procedure, shortened: as §6
[16] = Ratio of brain AUC (0 to t) to plasma AUC (0 to t), Kp of the compound in Wistar rat at 10 mg/kg, ip administered as single dose by HPLC-MS/MS analysis; format: ADME, organism-based
[17] = molecular target: Voltage-gated inwardly rectifying potassium channel KCNH2 (Homo sapiens, UniProt Q12809); experiment: Displacement of [3H]-dofetilide from human ERG expressed in HEK cell membranes at >10 uM after 60 to 90 mins by scintillation counting
Brain [18] = experiment: Fraction unbound in Wistar rat brain at 10 mg/kg, ip administered as single dose measured at 5 to 720 mins post dose by HPLC-MS/MS analysis; format: ADME, organism-based; settings: in vivo
Procedure, shortened: (§7)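 Free fraction in rat plasma and brain tissue was measured in vitro by rapid equilibrium dialysis. Exposure came from male Wistar rats (250-350 g) given a single 10 mg/kg IP dose, as a 5 mg/ml suspension in 85% water, 14% propylene glycol and 1% Tween 80. Three rats per time point (5–720 min); brain analysed by HPLC-MS/MS after solid-phase extraction.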

Brain [19] = experiment: Unbound AUC in Wistar rat brain at 10 mg/kg, ip administered as single dose measured at 5 to 720 mins post dose by HPLC-MS/MS analysis; format: ADME, organism-based; settings: in vivo; procedure, shortened: as §7

Voltage-gated inwardly rectifying potassium channel KCNH2, sequence (Q12809 whole entry): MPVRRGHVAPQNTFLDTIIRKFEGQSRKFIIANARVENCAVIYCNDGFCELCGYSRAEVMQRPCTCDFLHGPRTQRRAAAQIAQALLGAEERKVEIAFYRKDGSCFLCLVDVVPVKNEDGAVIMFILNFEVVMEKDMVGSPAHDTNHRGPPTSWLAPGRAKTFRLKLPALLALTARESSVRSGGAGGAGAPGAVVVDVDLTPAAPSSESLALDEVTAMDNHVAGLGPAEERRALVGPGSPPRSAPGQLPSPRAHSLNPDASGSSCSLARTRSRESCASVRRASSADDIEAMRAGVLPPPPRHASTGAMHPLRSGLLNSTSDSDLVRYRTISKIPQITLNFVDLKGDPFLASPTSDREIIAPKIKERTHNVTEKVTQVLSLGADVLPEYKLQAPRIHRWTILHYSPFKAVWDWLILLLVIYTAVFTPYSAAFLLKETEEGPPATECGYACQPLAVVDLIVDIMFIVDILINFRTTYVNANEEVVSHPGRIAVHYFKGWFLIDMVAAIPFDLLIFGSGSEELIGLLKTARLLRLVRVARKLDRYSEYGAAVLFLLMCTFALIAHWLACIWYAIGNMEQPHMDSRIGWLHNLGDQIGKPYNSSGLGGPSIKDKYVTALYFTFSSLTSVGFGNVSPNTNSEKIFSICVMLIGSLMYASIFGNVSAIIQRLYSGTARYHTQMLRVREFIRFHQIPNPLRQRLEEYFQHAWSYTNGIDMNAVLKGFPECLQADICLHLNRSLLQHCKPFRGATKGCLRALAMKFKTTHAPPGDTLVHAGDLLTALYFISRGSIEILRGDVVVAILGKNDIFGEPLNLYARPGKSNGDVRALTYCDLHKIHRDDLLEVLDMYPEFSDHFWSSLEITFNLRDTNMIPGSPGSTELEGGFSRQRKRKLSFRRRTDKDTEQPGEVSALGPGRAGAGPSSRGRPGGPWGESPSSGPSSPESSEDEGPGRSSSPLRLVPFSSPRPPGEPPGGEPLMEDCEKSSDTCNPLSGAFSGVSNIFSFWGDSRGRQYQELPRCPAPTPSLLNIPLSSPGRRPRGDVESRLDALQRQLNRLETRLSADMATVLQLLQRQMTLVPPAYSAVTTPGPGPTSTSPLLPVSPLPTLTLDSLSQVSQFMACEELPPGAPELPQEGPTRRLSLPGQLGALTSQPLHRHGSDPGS
Delta-type opioid receptor (Homo sapiens), sequence (P41143 whole entry): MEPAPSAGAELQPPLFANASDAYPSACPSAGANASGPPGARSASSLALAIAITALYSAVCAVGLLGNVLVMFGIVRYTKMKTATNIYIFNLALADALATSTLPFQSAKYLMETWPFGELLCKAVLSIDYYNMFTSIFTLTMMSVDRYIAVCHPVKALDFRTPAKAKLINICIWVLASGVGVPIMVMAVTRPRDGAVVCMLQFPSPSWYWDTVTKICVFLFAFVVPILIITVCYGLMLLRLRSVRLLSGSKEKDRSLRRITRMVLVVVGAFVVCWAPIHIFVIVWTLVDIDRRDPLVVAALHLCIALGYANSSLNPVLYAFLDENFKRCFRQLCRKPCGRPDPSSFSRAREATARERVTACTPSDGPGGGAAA

Q: For COc1ccc(-n2nc3c4cc(Cl)ccc4[nH]cc-3c2=O)cc1, which t1/2 (Liver [1]) is on record?
A: 2.3 h

Q: And the remaining at 1 h, 10 µM [2]?
A: 72.5%

Q: What about the t1/2 (Liver [3]) of the same molecule?
A: 1.9 h

Q: And the remaining at 1 h, 10 µM [4]?
A: 69.2%

Q: What about the solubility [5] of the same molecule?
A: 6.4 µM (≈ 2.08 µg/mL)

Q: What about the solubility [6] of the same molecule?
A: 8.5 µM (≈ 2.77 µg/mL)

Q: What about the inhibition (Rattus norvegicus) of the same molecule?
A: Active

Q: What about the inhibition [7] of the same molecule?
A: Active

Q: What about the Activity (Mus musculus) of the same molecule?
A: Non-Toxic

Q: Which remaining at 1 h, 10 µM [2] does the source give for [2H]C([2H])([2H])Oc1ccc(-n2nc3c4ccc(OC([2H])([2H])[2H])cc4[nH]cc-3c2=O)cc1 here?
A: 91.5%

Q: And the remaining at 1 h, 10 µM [4]?
A: 93.1%

Q: And the Activity (HEK-293T)?
A: Non-Toxic

Q: What about the Activity (HepG2) of the same molecule?
A: Non-Toxic

Q: What about the Activity (Mus musculus) of the same molecule?
A: Non-Toxic

Q: And the Cmax [8]?
A: 3410 ng/mL

Q: And the Tmax [9]?
A: 0.55 h

Q: And the AUC(0-t) at 12 h [10]?
A: 16700 ng·h/mL

Q: And the half-life [11]?
A: 2.64 h

Q: What about the Cmax [12] of the same molecule?
A: 534 ng/g

Q: What about the Tmax [13] of the same molecule?
A: 0.78 h

Q: What about the AUC (Brain [14]) of the same molecule?
A: 2747.67 ng·h/g

Q: What about the half-life [15] of the same molecule?
A: 3.52 h

Q: And the Kp [16]?
A: 0.17

Q: And the “inhibition (INH)” value [17]?
A: Not Active

Q: What about the Fu (Brain [18]) of the same molecule?
A: 0.105

Q: What about the fAUC (Brain [19]) of the same molecule?
A: 288.78 ng·h/g
